Measured values: ChEMBL document CHEMBL3244217, “Metabolism of cis-delta4-15(S)-15-methylprostaglandin F1alpha methyl ester in the rat” (J Med Chem, 1978)

Tests used:
Parameters in all cases: dose 0.28 mg/kg, route oral
[1] = tested on: Rattus norvegicus; assay: Drug level in Sprague-Dawley rat treated with [3H]-cis-delta4-15(S)-15-methylprostaglandin F1alpha methyl ester at 0.28 mg/kg, po assessed compound formation; format: ADME, organism-based; details: in vivo
[2] = tested on: Rattus norvegicus; assay: Drug metabolism in Sprague-Dawley rat assessed as metabolite 5 ((4aR,5R,6R,7aS)-6-hydroxy-5-((S)-3-hydroxy-3-methyloct-1-enyl)hexahydrocyclopenta[b]pyran-2(3H)-one) formation at 0.28 mg/kg, po administered as single dose; format: ADME, organism-based; details: in vivo
Procedure, shortened: (§1)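 Urine was extracted on an Amberlite XAD-2 column and partially purified by silicic acid chromatography. Components were then separated by reversed-phase partition chromatography on Sephadex LH-20 (isooctyl alcohol–chloroform–methanol–water, 15:15:114:86), collecting 9-mL fractions. Identification used GC with radioactivity monitoring (3.8% UCW-98, 200 °C) and GC-MS of methyl ester, O-methoxime and trimethylsilyl derivatives; silylation was at 50 °C for 1 h.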

[3] = Drug excretion in Sprague-Dawley rat urine at 0.28 mg/kg, po administered as single dose within 74 hrs relative to control; format: ADME, organism-based; details: read-out: Drug excretion
Procedure, shortened: (§2)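 Four female Sprague-Dawley rats (Upjohn strain), about 200 g, were fasted overnight and each given one 0.28-mg oral dose of tritium-labeled drug (1.24 × 10^7 dpm) in distilled water by gastric tube. They were then kept in metabolism cages with free food and water, and urine and feces were collected at intervals. Radioactivity was read by liquid scintillation with external-standard quench correction. Urine aliquots (0.2 mL) were counted directly; feces were homogenized in water and aliquots dried and combusted before counting.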

[4] = Drug excretion in Sprague-Dawley rat feces at 0.28 mg/kg, po administered as single dose within 74 hrs relative to control; format: ADME, organism-based; details: faeces, read-out: Drug excretion; procedure, shortened: as §2
[5] = tested on: Rattus norvegicus; assay: Toxicity in Sprague-Dawley rat assessed as depression at 0.28 mg/kg, po up to 1 to 3 days; format: organism-based; details: in vivo
Procedure, shortened: (§3)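 Fifteen rats were kept in metabolism cages for 17 days. Each morning they received an oral dose of 0.25 mg of tritium-labelled drug (1 × 10^7 dpm). The animals were watched for side effects, including depression, diarrhoea, faecal staining of the abdomen and mortality, over the chronic dosing period.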

[6] = tested on: Rattus norvegicus; assay: Toxicity in Sprague-Dawley rat assessed as diarrhea at 0.28 mg/kg, po up to 1 to 3 days; format: organism-based; details: in vivo; procedure, shortened: as §3
[7] = tested on: Rattus norvegicus; assay: Toxicity in Sprague-Dawley rat assessed as fecal stained abdominal area at 0.28 mg/kg, po up to 1 to 3 days; format: organism-based, Abdomen; details: in vivo; procedure, shortened: as §3
[8] = tested on: Rattus norvegicus; assay: Toxicity in Sprague-Dawley rat assessed as mortality at 0.28 mg/kg, po; format: organism-based; details: in vivo; procedure, shortened: as §3
[9] = tested on: Rattus norvegicus; assay: Toxicity in Sprague-Dawley rat assessed as depression at 0.28 mg/kg, po after 3 days; format: organism-based; details: in vivo, 72 h
[10] = tested on: Rattus norvegicus; assay: Toxicity in Sprague-Dawley rat assessed as diarrhea at 0.28 mg/kg, po after 3 days; format: organism-based; details: in vivo, 72 h
[11] = tested on: Rattus norvegicus; assay: Toxicity in Sprague-Dawley rat assessed as fecal stained abdominal area at 0.28 mg/kg, po after 3 days; format: organism-based, Abdomen; details: in vivo, 72 h
[12] = tested on: Rattus norvegicus; assay: Drug metabolism in Sprague-Dawley rat assessed as metabolite 2 (cis-delta4-15-methylprostaglandin F1alpha) formation at 0.28 mg/kg, po administered as single dose; format: ADME, organism-based; details: in vivo; procedure, shortened: as §1
[13] = tested on: Rattus norvegicus; assay: Drug metabolism in Sprague-Dawley rat assessed as metabolite 3 (15-methyl-2,3-dinorprostaglandin F1alpha) formation at 0.28 mg/kg, po administered as single dose; format: ADME, organism-based; details: in vivo; procedure, shortened: as §1
[14] = tested on: Rattus norvegicus; assay: Drug metabolism in Sprague-Dawley rat assessed as metabolite 4 (15-methyl-2,3,4,5-tetranorprostaglandin F1alpha) formation at 0.28 mg/kg, po administered as single dose; format: ADME, organism-based; details: in vivo; procedure, shortened: as §1

CCCCC[C@](C)(O)/C=C/[C@@H]1[C@@H](CCC(=O)O)[C@@H](O)C[C@H]1O
Drug metabolism [1]: metabolite_detected

CCCCC[C@](C)(O)/C=C/[C@@H]1[C@H]2CCC(=O)O[C@H]2C[C@H]1O
Drug metabolism [1]: metabolite_detected

CCCCC[C@](C)(O)/C=C/[C@@H]1[C@@H](CC/C=C\CCC(=O)O)[C@@H](O)C[C@H]1O
Drug metabolism [1]: metabolite_detected

CCCCC[C@](C)(O)/C=C/[C@@H]1[C@@H](CCCCC(=O)O)[C@@H](O)C[C@H]1O
Drug metabolism [1]: metabolite_detected

[3H]O[C@H]1C[C@@H](O)[C@H](/C=C/[C@@](C)(O)CCCCC)[C@H]1CC/C=C\CCC(=O)OC
Drug metabolism [2]: metabolite_detected | dose excreted at 74 h [3]: 30% | dose excreted at 74 h [4]: 38% | Activity [5]: Toxic | Activity [6]: Toxic | Activity [7]: Toxic | Activity [8]: Non-toxic | Activity [9]: Non-toxic | Activity [10]: Non-toxic | Activity [11]: Non-toxic | Drug metabolism [12]: metabolite_detected | Drug metabolism [13]: metabolite_detected | Drug metabolism [14]: metabolite_detected
